JMJD2C inh = human JMJD2C demethylase inhibition; Q9H3R0; AID 2099; 330,000 compounds, 0.069% hits; inhibition, % at 2.35 µM; GST-JMJD2C(1-420) H3K9me3 demethylation, DELFIA europium;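 active = more than half of a compound's replicate wells show inhibition beyond 50%, single wells judged on their own value; inconclusive = some, but no more than half, of replicates pass 50% inhibition; inactive = no replicate passes 50% inhibition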;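 note: signal counts dimethyl H3K9 product captured on neutravidin plate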
GRIN3A LBD mod = modulates the human NR3A ligand-binding domain. AID 1259313. Tm shift relative to glycine control, % at 25 µM. 340,000 compounds, 2.5% hits. NR3A LBD differential scanning fluorimetry, Tm shift; 0% = protein alone, 100% = glycine-bound protein;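 active = melting temperature shift of at least 10% of the positive control shift, at one fixed dose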
GC-A act = GC-A (human) enzyme activation; 370,000 compounds, 0.14% hits; activation, % at 10 µM; HEK293 GC-A cells, cGMP TR-FRET, EC30 ANP; 0% at EC30 ANP, 100% saturating ANP; in the data active = activation above about 40%
GC-B act = GC-B (human) receptor activation | P20594 | HEK293-GC-B cells, CNP EC30, cGMP TR-FRET; 0% at EC30 CNP, 100% saturating CNP | AID 1920062 | 370,000 compounds, 0.11% hits | activation, % at 10 µM;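 active = activation at 10 µM reaching about 35% in either raw or pattern-adjusted values, limit read from the data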
Lipid droplet = hepatic lipid droplet formation modulation. 240,000 compounds, 0.4% hits. AID 1656. inhibition, % at 6.5 µM. AML12 mouse hepatocytes, oleate lipid droplets, BODIPY imaging;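 active = lipid droplet intensity inhibited by at least 50%, with more than 500 cells counted; inconclusive = wells with under 300 cells, treated as cytotoxic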
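Assay system: AML12 mouse liver cells | Compound: 6.5 µM single-point dosing | Schedule: Overnight exposure | Technique: Fluorescence imaging, 20x objective, two fields per well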
aDG glyco act = increases alpha dystroglycan glycosylation | Pro5-aDG cells, alpha-DG glycosylation AlphaScreen (IIH6); 0% Pro5, 100% B10-LARGE cell signal | activation, % at 10 µM | 360,000 compounds, 0.22% hits;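 active = activation of at least 8% versus controls, or a plate z-score of at least 8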;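 note: Pro5 are CHO cells carrying HIG-tagged alpha-DG that lacks glycosylation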
Numbers stand for hits; n = inactive; u = inconclusive; x = not tested or not shown; ! = not confirmed by another sample. Most compounds without a hit are left out; they make up all but 3% or so of the library.

SMILES	JMJD2C inh	GRIN3A LBD mod	GC-A act	GC-B act	Lipid droplet	aDG glyco act
COC1CCCCC1NS(=O)(=O)c1ccccc1 (stereo not drawn)	n	18	n	n	n	n
CCCCc1nc(N2CCOCC2)c(C#N)c2c1COC(C)(C)C2	n	15.0	n	n	n	n
CCCN(CC1CC1)C(=S)NC(=O)c1cc(Br)ccc1Cl	x	n	n	n	x	n
O=C(CN1CCN(S(=O)(=O)c2ccc(F)cc2)CC1)c1ccc(O)c(O)c1	n	n	n	n	n	n
COc1ccc(-c2nc3cnccn3c2Nc2ccc(C)cc2)cc1	n	n	61.7	48.4	n	n
c1ccc2c3c([nH]c2c1)-c1[nH]ncc1CC3	n	30	n	n	x	n
NC(=O)c1ccsc1NC(=O)c1ccc(S(=O)(=O)N2CCCc3ccccc32)cc1	n	16	n	n	n	n
COc1cc(/C(C)=N/NC(=S)NC(C)C)cc(OC)c1OC	n	n	n	39	n	n
NC(=O)c1ncn([C@@H]2O[C@H](C(=O)N[C@H](Cc3c[nH]c4ccccc34)C(=O)N3CCN(C(=O)N4CCOCC4)CC3)[C@@H](O)[C@H]2O)n1	x	x	n	n	x	x
O=C(Nc1ccccc1C(=O)OCC(=O)c1c[nH]c2ccccc12)c1ccco1	n	26	n	n	n	n
O=C(Nc1ccc(/C=C/c2nc3ccccc3o2)cc1)c1c(F)cccc1F	n	20	n	n	n	n
O=c1c2ccccc2nc(N/N=C/c2c(O)ccc3ccccc23)n1O	n	12	n	n	n	n
CN(Cc1ccccc1)C(=O)[C@@H]1CCCN1C(=O)[C@@H]1CCCN1C(=O)c1cccs1	x	x	n	n	x	n
NC(=O)C1CCN(c2ccnc(Cl)n2)CC1	x	x	n	n	x	x
O=C(Nc1ccc([N+](=O)[O-])cc1)Nc1ccc(OC(F)F)c(Cl)c1	n	14.8	n	n	n	n
CC1=C(C(=O)NC2CCC(C)CC2)C2(CCC(C)CC2)OC1=O (stereo not drawn)	n	13.5	n	n	n	n
O=C(NC(NC(=S)Nc1cc(Cl)ccc1Cl)C(Cl)(Cl)Cl)c1ccco1 (stereo not drawn)	n	14.1	n	n	x	n
O=S1(=O)c2ccc(N3CCCC3)cc2Oc2ccccc2CN1Cc1cn(Cc2cccc(C(F)(F)F)c2)nn1	x	x	n	n	x	x
Cc1ccc(NC(=O)C2CCCN(c3nnc(-n4cccc4)s3)C2)c(C)c1 (stereo not drawn)	x	x	n	n	x	x
COc1ccc2c(c1)c(CC(=O)OCC(N)=O)c(C)n2C(=O)c1ccc(Cl)cc1	n	n	n	n	n	n
O=C(c1ccccc1)N1CCN=C1SCc1ccc([N+](=O)[O-])cc1	n	24.2	n	n	n	n
CC(Nc1nc(-c2ccccc2O)nc2ccccc12)c1ccccc1 (stereo not drawn)	n	22.0	n	n	n	n
CCc1ccc(NC(=O)CSc2nc3[nH]ncc3c(=O)[nH]2)cc1	n	n	n	n	n	n
COc1ccccc1NC(=O)C(C)OC(=O)CCC1CCCCC1 (stereo not drawn)	n	11	n	n	n	n
Cc1ccc(NC(=O)c2ccc(NS(=O)(=O)/C=C/c3ccccc3)cc2)nc1	n	18	n	n	n	n
SMILES	JMJD2C inh	GRIN3A LBD mod	GC-A act	GC-B act	Lipid droplet	aDG glyco act
Cc1cccc(C(=O)Nc2cccc(C(=O)N/N=C/c3ccncc3)c2)c1	n	n	n	n	n	n
O=C(Nc1ccc(F)cc1)c1cccc(N2C(=O)C3C4C=CC(C4)C3C2=O)c1 (stereo not drawn)	n	17.6	n	n	n	n
CN1CCN(S(=O)(=O)c2ccc(-c3ccc(Cl)cc3)cc2)CC1	n	n	n	n	n	n
COc1cccc(NC(=O)CN(C)CC(=O)Nc2cccc(C(F)(F)F)c2)c1	n	n	n	n	n	n
CC1CCCCN1C(=O)CSc1nnc2c(n1)[nH]c1ccc(F)cc12 (stereo not drawn)	n	n	n	n	n	n
CCOc1ccc(-n2c(SCC(=O)Nc3ccc(S(=O)(=O)Nc4cc(C)nc(C)n4)cc3)nnc2-c2ccc(C)cc2)cc1	x	x	n	n	x	x
COc1ccc(-c2n[nH]c(C)c2-c2cscn2)c(O)c1	n	n	n	n	n	n
CN1CCN(S(=O)(=O)c2ccc(Cl)cc2)CC1	n	14.0!	n	n	n	n
O=C(/C(=N/N=C/c1ccc(O)c(O)c1O)c1ccccc1)c1ccccc1	n	18.1	n	n	n	n
Cc1cnc(NC(=O)c2cc3c(s2)CCCC3)s1	n	23	n	n	n	n
CSc1ccccc1NC(=O)Nc1ccc(F)c(Cl)c1	n	42	n	n	x	n
O=C(CSc1ccccn1)C12CC3CC(CC(C3)C1)C2	n	12	n	n	n	n
Cc1cc(NC(=O)Nc2ccc(Cl)c(Cl)c2)no1	n	n	n	n	x	n
O=C(Cc1ccccc1)Nc1ccc(NC(=O)c2ccc(Br)cc2)cc1	n	n	n	n	n	n
COC(=O)C1CN(Cc2ccccc2)CCS(=O)(=O)N1Cc1ccccc1F (stereo not drawn)	x	x	n	n	x	x
COc1ccc(OC)c(S(=O)(=O)Nc2cccc3c(O)cccc23)c1	n	n	n	n	x	n
COc1ccc(NC(=O)c2cccc([N+](=O)[O-])c2)cc1	n	n	n	n	n	n
COc1ccc(C=Nn2c(-c3ccccc3F)n[nH]c2=S)cc1OCc1ccccc1	x	x	n	n	x	x
CCC(=O)c1ccc(OCC(=O)OCC(=O)c2cc(C)n(C)c2C)cc1	n	12.6	n	n	n	n
CCCn1nc(C(=O)Nc2cc(S(=O)(=O)Nc3ccc(OC)cc3)ccc2O)c2ccccc2c1=O	n	27	n	n	x	n
C[C@H](O)[C@@H]1CN2CCc3c([nH]c4cccc(-c5ccc6c(c5)OCO6)c34)[C@@H]2C[C@@H]1N(C)C(=O)c1ccco1	x	x	n	n	x	x
COc1ccc(C(=O)O/N=C(\N)c2ccc(Br)cc2)cc1	n	20.0	n	n	n	n
COc1cccc(OC)c1NC(=O)OC1CCC12CCC(c1ccccc1)CC2 (stereo not drawn)	x	x	n	n	x	x
CN(C)c1ccc(NC(=O)Nc2csc3ccccc23)cc1	n	18	n	n	n	n
CNc1ccc(/C=C/C(=O)c2ccc(C)cc2)cc1[N+](=O)[O-]	n	21	n	n	n	n
O=C(Nc1cccc(S(=O)(=O)Nc2ccc(Cl)cc2)c1)c1cc2c(s1)CCCC2	n	32	n	n	n	n
CCOC(=O)c1ccc(NC(=S)Nc2ccc(Br)cc2N)cc1	n	23	n	n	x	n
CCCN(CC1CC1)c1nc(C)nc2c1nnn2Cc1ccccc1	x	x	n	n	x	x

Source: PubChem BioAssay (several laboratories)
